hIAP act: human IAP activators, primary screen, biochemical, luminescence, uHTS | Intestinal-type alkaline phosphatase (Homo sapiens), P09923 | purified human IAP, CDP-Star luminescence, 30 min; hits give high values; 1 = vehicle-only enzyme, 0 = enzyme-free background | activation factor at 10 µM | actives 0.16% (n = 330,000);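 active means activation factor of the enzyme at least 2-fold when tested at 20 µM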
Target sequence (P09923 whole entry, looked up): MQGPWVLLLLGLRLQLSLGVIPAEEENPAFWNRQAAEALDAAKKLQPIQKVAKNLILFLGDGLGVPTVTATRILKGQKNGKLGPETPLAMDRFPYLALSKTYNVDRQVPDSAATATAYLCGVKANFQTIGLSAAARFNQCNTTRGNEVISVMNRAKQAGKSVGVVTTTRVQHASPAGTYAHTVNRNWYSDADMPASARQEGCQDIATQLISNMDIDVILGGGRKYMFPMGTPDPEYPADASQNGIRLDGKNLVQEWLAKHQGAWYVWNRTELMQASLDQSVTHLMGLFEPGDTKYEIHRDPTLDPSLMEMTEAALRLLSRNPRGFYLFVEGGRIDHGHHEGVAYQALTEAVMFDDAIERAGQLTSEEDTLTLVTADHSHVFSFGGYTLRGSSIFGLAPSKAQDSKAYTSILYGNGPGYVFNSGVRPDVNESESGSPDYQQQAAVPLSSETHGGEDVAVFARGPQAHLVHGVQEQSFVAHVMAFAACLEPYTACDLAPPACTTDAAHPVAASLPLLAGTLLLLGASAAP
mIAP activ: activators of mouse IAP, primary screen, biochemical, luminescence, uHTS. intestinal alkaline phosphatase [Mus musculus]. muIAP, CDP-Star luminescence, 30 min; hits give high values; 1 = vehicle-only enzyme signal, 0 = enzyme-free wells. activation factor at 10 µM. actives 0.24% (n = 330,000). AID 2805, 2010;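 active means activation factor of at least 2 at 20 µM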
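Assay system: mouse IAP enzyme; Reagent: CDP-Star chemiluminescent phosphatase substrate; Compound: DMSO-dissolved test compounds; Incubation: 30 min, room temperature; Technique: luminescence from enzymatic CDP-Star hydrolysis; Controls: DMSO-only wells and no-enzyme negative control.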
mIAP inh: inhibitors of mouse IAP, primary screen, biochemical, luminescence, uHTS; purified mouse IAP, CDP-Star luminescence, 30 min; inhibition, % at 10 µM; actives 0.2% (n = 330,000); AID 2806, 2010;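 active means inhibition of at least 40% at 10 µM in the primary screen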
bIAP act: bovine intestinal alkaline phosphatase activators, primary screen, biochemical, bovine IAP, CDP-star luminescence. alkaline phosphatase, intestinal [Bos taurus]. actives 0.17% (n = 200,000). AID 1016, 2008. purified bovine IAP, 30 min; hits give high values; fold of DMSO-control signal, blank-subtracted. activation factor at 20 µM;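 active means activation factor of 2 or more at 20 µM, a signal rise over negative controls twice the positive control's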
bIAP inhibitor: bovine intestinal alkaline phosphatase inhibitors, primary screen, selectivity assay for TNAP inhibitor project, biochemical, bovine IAP, CDP-star luminescence. 190,000 tested, under 10 active. inhibition, % at 20 µM. alkaline phosphatase, intestinal [Bos taurus]. AID 1019, 2008. purified bovine IAP, 30 min;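 active means over 50% inhibition of intestinal alkaline phosphatase at 20 µM in the single-dose screen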
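Assay system: bovine IAP enzyme; medium: DEA buffer 100 mM, pH 9.8, with MgCl2 1.0 mM, ZnCl2 0.02 mM; doses: 20 µM single dose; incubation: enzyme reaction for 30 min at room temperature; detection: CDP-star luminescence signal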
hIAP block: human IAP inhibitors, primary screen, biochemical, luminescence, uHTS; purified IAP, CDP-Star luminescence, 30 min; inhibition, % at 10 µM; actives 0.12% (n = 330,000);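 active means inhibition reaching a set limit with compound at 10 µM in the primary screen, cut at about 35% in these data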
mIAP inh conf: inhibitors of mouse IAP, confirmation, biochemical, luminescence, single concentration. shares compounds with mIAP inh. AID 434971, 2010. purified mouse IAP, CDP-Star luminescence, 30 min. inhibition, % at 10 µM. actives 4.7% (n = 11,000);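 active means inhibition of at least 40% at 10 µM in either of the two replicates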
Each line names hits and unclear results; the compound was inactive in the other large screens (follow-up assays come after a bar, where shown). This is a sample that favours compounds with a hit; in the whole collection about 0.79% have one here.

NS(=O)(=O)c1ccc(-c2ccc(C=O)o2)cc1	none
CCN(CC)c1ccc(S(=O)(=O)N2CCOCC2)cc1NC(=O)Nc1ccccc1	mIAP activ 4.7 (no result: bIAP act, bIAP inhibitor) | mIAP inh conf inactive
O=C(NCc1ccccc1CN1CCCC1)c1cccc(S(=O)(=O)N2CCOCC2)c1	none (no result: bIAP act, bIAP inhibitor)
Cc1cc(-c2n[nH]c(=S)n2/N=C/C=C/c2ccco2)n[nH]1	mIAP inh 49 (no result: bIAP act, bIAP inhibitor) | mIAP inh conf 54
Oc1cc2c(cc1O)C1c3ccc(O)c(O)c3OCC1(O)C2 (stereo not given)	mIAP inh 73.8 | mIAP inh conf 63.9
O=C1/C(=C/c2ccco2)SC(=S)N1CCC(=O)N1CCCCC1CCO (stereo not given)	mIAP inh 47 (no result: bIAP act, bIAP inhibitor) | mIAP inh conf 57
CC(C)n1c(O)c(N=NC(=O)Cc2csc(N3CCOCC3)n2)c2ccccc21	none
O=C(Nc1ccccc1N1CCOCC1)C1=NN(c2c(F)c(F)cc(F)c2F)C(=O)CC1	none (no result: bIAP act, bIAP inhibitor)
Cc1cccc(-c2n[nH]c(=S)n2/N=C/C=C/c2ccco2)c1	mIAP inh 46 (no result: bIAP act, bIAP inhibitor) | mIAP inh conf 53
O=C1/C(=C\c2ccco2)SC(=S)N1c1ccccc1	mIAP inh 64.1 | mIAP inh conf 56.6
COc1ccccc1NS(=O)(=O)c1cccc(NC(=O)Nc2ccc(Cl)cc2)c1	mIAP activ 2.1 | mIAP inh conf inactive
Cc1sc2ncnc(N3CCN(Cc4ccccc4)CC3)c2c1-c1ccccc1	none (no result: bIAP act, bIAP inhibitor)
C/C(=N\NC(=O)C1(C)CC1(Br)Br)c1cccc(NC(=O)c2ccc(C)o2)c1 (stereo not given)	none (no result: bIAP act, bIAP inhibitor)
COc1cc(NC(=O)COC(C)=O)cc(OC)c1OC	none
CC1(C)Nc2ccccc2N(Cc2ccc([N+](=O)[O-])cc2)C1=O	none
Cc1ccc(C)c(N=Cc2cc3c(cc2[N+](=O)[O-])OCO3)c1	none
C#CCOCCOCCOCCNc1nc(N2CCN(C(=O)CCCCCCCCCCNC(=O)Cn3cc(CCCCCN)nn3)CC2)nc(N2CCN(C(=O)CCCCCCCCCCNC(=O)[C@@H](CCSC)n3cc(CCO)nn3)CC2)n1	mIAP activ 4.2 (no result: bIAP act, bIAP inhibitor) | mIAP inh conf inactive
CC(NC(=O)Nc1ccc([N+](=O)[O-])cc1)C(c1ccccc1)N1CCOCC1 (stereo not given)	none
C/C(=N\NC(=O)CC#N)c1cc2ccc(O)cc2oc1=O	mIAP inh 43 | mIAP inh conf 48
COc1cccc(CC(=O)NC2CCSc3ccccc32)c1 (stereo not given)	none (no result: bIAP act, bIAP inhibitor)
Oc1ccc(-c2csc(Nc3cccc4ccccc34)n2)cc1O	mIAP inh 63.3 (no result: bIAP act, bIAP inhibitor) | mIAP inh conf 80.0
Cc1cc(-c2nc3c4c5c(sc4[nH]c(=O)n3n2)CCC5)c(C)o1	mIAP inh 49 | mIAP inh conf 66
O=C(NCC1CC1(Cl)Cl)Nc1ccc(Cl)c(Cl)c1 (stereo not given)	mIAP activ 2.9 (no result: bIAP act, bIAP inhibitor) | mIAP inh conf inactive
Cc1cc(C)cc(NC(=O)NCc2c(-c3ccccc3)noc2C)c1	mIAP activ 4.7 (no result: bIAP act, bIAP inhibitor) | mIAP inh conf inactive
Cc1ccc(NC(=O)C(Cc2ccccc2)n2cccc2)cc1 (stereo not given)	none (no result: bIAP act, bIAP inhibitor)
Cc1ccc(C(C)C)c(OCCNCc2ccccc2)c1	none (no result: bIAP act, bIAP inhibitor)
O=C(COc1ccc(C(=O)NCC2CCCO2)cc1)Nc1cccc(C(F)(F)F)c1 (stereo not given)	none (no result: bIAP act, bIAP inhibitor)
Cc1cccc(NS(=O)(=O)c2ccc3[nH]c(=O)oc3c2)c1C	none (no result: bIAP act, bIAP inhibitor)
COC(=O)/C(C#N)=C/c1ccc(-c2ccc(S(N)(=O)=O)cc2)o1	mIAP inh 64 (no result: bIAP act, bIAP inhibitor) | mIAP inh conf 79
O=C(COc1cccc2cccnc12)N/N=C1\SCC(=O)N1Cc1ccccc1	none
CC(=O)NC(=S)Nc1ccc(N2CCOCC2)c(S(=O)(=O)Nc2cc(Cl)ccc2Cl)c1	none
COc1cccc(C(CC(=O)Nc2cccc3ccccc23)NC(=O)c2ccccc2)c1 (stereo not given)	mIAP activ 2.1 | mIAP inh conf inactive
Cc1ccc(S(=O)(=O)N2CCC(C(=O)Nc3ccc(C(C)C)cc3)CC2)cc1	mIAP activ 6.6 (no result: bIAP act, bIAP inhibitor) | mIAP inh conf inactive
O=C(CSc1ccccn1)Nc1ccccc1F	none
NC(=O)c1ccc(NC(=O)CSc2nnc(-c3ccc4c(c3)OCO4)o2)cc1	none (no result: bIAP act, bIAP inhibitor)
CC(=O)Nc1ccc(S(=O)(=O)Nc2nc3ccccc3nc2Nc2cccc(O)c2)cc1	none (no result: bIAP act, bIAP inhibitor)
NS(=O)(=O)c1ccc(-c2ccc(/C=C3\NC(=S)NC3=O)o2)cc1	mIAP inh 90 (no result: bIAP act, bIAP inhibitor) | mIAP inh conf 77
O=c1cc(-c2ccc(O)cc2)oc2c(O)c(O)c(O)c(O)c12	mIAP inh 66 (no result: bIAP act, bIAP inhibitor) | mIAP inh conf 67
CCCCCCNC(=O)N[C@@H](C(=O)NCCC[C@H]1CN2C(=NC[C@@H]2Cc2ccccc2)N1CCc1cccc(OC)c1)C(C)C	mIAP activ 3.3 (no result: bIAP act, bIAP inhibitor) | mIAP inh conf inactive
CC(=O)Oc1cc(O)c2c(=O)c(OC(C)=O)c(-c3ccc(OC(C)=O)c(OC(C)=O)c3)oc2c1	mIAP inh 43 (no result: bIAP act, bIAP inhibitor) | mIAP inh conf 45
COC(=O)[C@]1(C)N[C@H](CN(C)S(=O)(=O)c2ccc(OC)cc2)[C@@H]2C(=O)N(C)C(=O)[C@@H]21	none (no result: bIAP act, bIAP inhibitor)
CC(C)OC(=O)/C(C#N)=C/c1ccc(-c2ccc(SC(F)F)cc2)o1	none
Cc1ccccc1-c1n[nH]c(=S)n1/N=C/C=C/c1ccco1	mIAP inh 44 (no result: bIAP act, bIAP inhibitor) | mIAP inh conf 50
Cc1cc(/C=C2\SC(=S)NC2=O)c(C)n1-c1cccc(O)c1	mIAP inh 76.4 (no result: bIAP act, bIAP inhibitor) | mIAP inh conf 74.7
O=C(Nc1ccc(Cl)cc1Cl)NC1CCN(S(=O)(=O)c2ccc(F)cc2)CC1	mIAP activ 5.4 (no result: bIAP act, bIAP inhibitor) | mIAP inh conf inactive
